# Source: PubChem BioAssay (several laboratories)
# In the library only some 1.5% were active in any assay of this set; here they are far more common.
# Apaf-1 inh = human Apaf-1 inhibition. hit rate 0.71% among 330,000. reconstituted apoptosome caspase-3 activity, DEVD-Rh110 fluorescence. AID 489030. inhibition, % at 20 µM; active = inhibition of at least 40% at 20 µM;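 also: plate controls were DMSO wells for no effect and DEVD-CHO caspase inhibitor wells for full effect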
#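 Medium: Hepes buffer, pH 7.5 / System: biochemical Apaf-1 apoptosome reconstitution / Measured by: Rh110 fluorescence, excitation 480 nm, emission 540 nm / Times: compound with Apaf-1, dATP, procaspase-3 30 min, then 50 min reaction, room temperature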
# UBC13 polyUb = inhibitors of human UBC13 polyubiquitin chain formation; inhibition, % at 20 µM; TR-FRET; hit rate 0.47% among 330,000; P61088; AID 485273; in the data active = inhibition above about 45%, passing the limit was not always enough
# Target sequence (P61088 whole entry, looked up): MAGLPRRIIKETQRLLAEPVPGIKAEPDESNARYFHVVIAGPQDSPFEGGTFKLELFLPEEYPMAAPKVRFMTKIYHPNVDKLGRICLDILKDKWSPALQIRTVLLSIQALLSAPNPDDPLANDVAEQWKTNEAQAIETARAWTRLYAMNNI
# UCH37 DUB inh = human UCH37 deubiquitinating enzyme inhibition. Q9Y5K5. hit rate 0.33% among 330,000. inhibition, % (test concentration not listed). purified proteasome/UCH37, Ub-AMC cleavage fluorescence;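 active = mean inhibition over replicate wells above about 20%, limit read from the data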;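 also: 0% = compound-free wells with enzyme and 100% = wells lacking proteasome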
# Target sequence (Q9Y5K5 whole entry, looked up): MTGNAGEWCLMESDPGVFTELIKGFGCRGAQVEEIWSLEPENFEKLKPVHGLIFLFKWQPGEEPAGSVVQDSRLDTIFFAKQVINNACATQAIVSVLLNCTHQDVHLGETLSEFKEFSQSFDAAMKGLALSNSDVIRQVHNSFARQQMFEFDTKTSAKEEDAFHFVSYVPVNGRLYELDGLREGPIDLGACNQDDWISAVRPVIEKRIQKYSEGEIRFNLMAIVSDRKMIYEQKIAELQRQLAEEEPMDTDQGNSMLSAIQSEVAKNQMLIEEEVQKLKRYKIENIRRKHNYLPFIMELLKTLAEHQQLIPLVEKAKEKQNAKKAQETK
#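 Test system – human UCH37 enzyme supplied as purified proteasome complex · Incubation – 30 min preincubation with enzyme, 25 min cleavage at room temperature · Detection – AMC fluorescence from Ub-AMC cleavage, excitation 355 nm, emission 460 nm · Benchmarks – no-proteasome wells (full inhibition) and compound-free wells (no inhibition)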
# PREPL inhibitor = human PREPL enzyme inhibition; inhibition, % at 5.96 µM; recombinant PREPL, fluorescence polarization activity-based probe; Q4J6C6; hit rate 0.68% among 320,000; in the data active = inhibition above about 43%;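 also: 0% = enzyme with DMSO and 100% = wells lacking enzyme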
# Apaf-1 inh conf2 = confirmation of Apaf-1 inhibitors. shares compounds with Apaf-1 inh. reconstituted apoptosome, caspase-3 DEVD-Rh110 fluorescence. inhibition, % at 20 µM. hit rate 25% among 1,800. AID 504614;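 active = mean inhibition of at least 40% at 20 µM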;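 also: plate controls were DMSO wells for no effect and DEVD-CHO caspase inhibitor control wells for full effect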
# Rh110 quench = counter-screen for Apaf-1 inhibitors: fluorescence interference; shares compounds with Apaf-1 inh; Rh110 fluorescence interference, quenched caspase reaction; activation (fluorescence interference), % at 20 µM; 1,800 tested, under 10 active; AID 504615;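 active = signal rise of 40% or more at 20 µM, treated as a fluorescence artifact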
# Fluor interf inh = Apaf-1 inhibitor counter-screen fluorescence artifact | 460 tested, under 10 active | fluorescence interference counterscreen, Apaf-1 assay format | IC50, µM | AID 588538 | shares compounds with Apaf-1 inh; call rule not given here
# UCH37 reconfirm = reconfirmed inhibitor of human deubiquitinase UCH37; hit rate 27% among 480; inhibition, % at 20 µM; Proteasome-bound UCH37, Ub-AMC cleavage fluorescence; shares compounds with UCH37 DUB inh; AID 624100;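 active = average inhibition over replicates above about 50%, so the earlier screening hit is confirmed, limit read from the data; inactive = the rest, counted as false positives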;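 also: based on cleavage rate fitted by regression over a 30 min kinetic read; 0% = proteasome plus Ub-AMC and 100% = Ub-AMC without proteasome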
# Active calls of the source: *; i = inactive; nt = no result given.
SMILES,Apaf-1 inh,UBC13 polyUb,UCH37 DUB inh,PREPL inhibitor,UCH37 reconfirm,others
COc1ccc(C=NNC(=S)NCc2ccccc2)cc1OC,nt,nt,4,nt,nt,
C/C(C=NNC(=O)c1nn(C)c(C)c1Br)=C\c1ccccc1,nt,nt,4,nt,nt,
N#CCCn1cc(C=NNC(N)=S)c(-c2ccc(Br)cc2)n1,nt,nt,10,nt,nt,
CSCC[C@H](N)C(=O)NCC1CCC(C(=O)N[C@@H](Cc2ccccc2)C(=O)O)CC1 (stereo partly drawn),nt,nt,1,nt,nt,
N#C/C(=C\c1ccc(N2CCOCC2)o1)C(=O)NCC1CCCO1 (stereo not drawn),-3,-167,31*,3,40,
CCOC(=O)c1sc2nc(N3CCOCC3)c3c(c2c1N)CC(C)(C)N(C)C3,13,-1,-430,20,nt,
Cc1cccc(CN(CC(=O)NN=Cc2ccco2)S(=O)(=O)c2ccc(Cl)cc2)c1,nt,nt,-2,nt,nt,
Cc1c(Cl)c([N+](=O)[O-])nn1CCCC(=O)Nc1ccc(Cl)cc1Cl,15,-12,5,21,nt,
Cc1cc(C)nc(NN=Cc2c(C)oc3ccccc23)n1,nt,nt,2,nt,nt,
O=C(O)C1CCN(C(=O)c2ccccc2Cl)CC1,-20,9,5,5,nt,
Cn1cccc1/C=C1\SC(=S)N(CC(=O)O)C1=O,nt,nt,25*,-2,30,
CCOc1ccc(CNC(=S)NN=Cc2ccncc2)cc1,nt,nt,44*,nt,-11,
CCN1/C(=C\C=C(C(C)=O)C(C)=O)Sc2ccccc21,8,-429,39*,-5,39,
O=C1C=C(Nc2ccccc2C(=O)O)c2ccccc2C1=O,91*,-100,82*,12,93*,Apaf-1 inh conf2=93*;Rh110 quench=-1;Fluor interf inh=>100
COc1cc2c(cc1OC)C(C)N(C(=O)c1cccs1)CC2 (stereo not drawn),-3,-8,1,-15,nt,
Cc1ccc(C=Nc2sc3c(c2C#N)CCC3)s1,nt,nt,2,nt,nt,
Cc1ccc(OCC(=O)NN=C2CC(=O)CC(C)(C)C2)c(Br)c1,nt,nt,3,nt,nt,
O=C1Nc2ccccc2C1=NN=CC1=C(N2CCOCC2)/C(=C\c2ccccc2)CC1,nt,nt,7,nt,nt,
CCCCNC1=CC(=O)C(=O)c2ccccc21,96*,-133,49*,4,37,Apaf-1 inh conf2=84*;Rh110 quench=3;Fluor interf inh=>100
CC(CC(=O)Nc1ccc(N(C)C)cc1)=NNC(=O)c1ccc(Cl)cc1,nt,nt,5,nt,nt,
c1ccc(-c2cc3c(nn2)CCc2nonc2-3)cc1,4,1,6,-16,nt,
O=C(CNC(=O)c1ccccc1Br)NN=Cc1cccs1,nt,nt,3,nt,nt,
CCCC1=C(C(=O)OCC)C(c2ccc(OC)c(C)c2OC)C(C#N)=C(N)O1 (stereo not drawn),18,0,31*,11,-39,
COc1cc(/C=C(\NC(=O)c2ccccc2)C(=O)Nc2cccc(O)c2)c([N+](=O)[O-])cc1OC,2,-7,51*,15,5,
CCCCCCCCCCCCCCCC[n+]1ccc(C=NO)cc1,nt,nt,53*,nt,57*,
SMILES,Apaf-1 inh,UBC13 polyUb,UCH37 DUB inh,PREPL inhibitor,UCH37 reconfirm,others
CC(=O)[C@H]1[C@@H]2C(=O)N(c3cccc(Cl)c3)C(=O)[C@@H]2[C@H]2c3ccccc3C=CN21,73*,-23,40*,13,-9,
O=C(CCN1CCN(C(c2ccccc2)c2ccccc2)CC1)NN=Cc1ccc(O)cc1,nt,nt,4,nt,nt,
COc1ccc(CC(=O)Nc2ccc(OC)nc2)cc1,2,-2,1,-3,nt,
CC1(C)Cc2[nH]c3ccccc3c2C(C)(C)N1,-4,9,-2,9,nt,
Cc1ccc(/C=C/c2ccc(N(C)C)cc2)[n+](C)c1,1,-377,27*,-3,30,
C(C#CCCCCCCCCC[n+]1ccccc1)#CCCCCCCCCC[n+]1ccccc1,nt,nt,34*,28,69*,
CCCCCCC(=O)NN=C(C)Cc1ccccc1,nt,nt,3,nt,nt,
O=C1CCCC2=C1C1(O)C(=O)c3ccccc3C1(O)O2 (stereo not drawn),92*,-26,65*,-5,79*,Apaf-1 inh conf2=72*;Rh110 quench=-1;Fluor interf inh=>100
COCCNC(=O)/C(C#N)=C/c1ccc(-c2ccc(OC)cc2[N+](=O)[O-])o1,18,-31,52*,10,30,
Cc1cccc(NC2=C(NC(=O)c3ccccc3)C(=O)c3ccccc3C2=O)c1,73*,-138,52*,15,42,Apaf-1 inh conf2=58*;Rh110 quench=11;Fluor interf inh=>100
O=C(NC1=C(NC2CCS(=O)(=O)C2)C(=O)c2ccccc2C1=O)c1ccccc1 (stereo not drawn),88*,-91,62*,11,60*,Apaf-1 inh conf2=92*;Rh110 quench=7;Fluor interf inh=>100
O=C(O)CC1S/C(=N/N=Cc2ccc(-c3ccc(Cl)cc3[N+](=O)[O-])o2)NC1=O (stereo not drawn),nt,nt,28*,nt,17,
O=C1C=C(Nc2ccccc2)c2ccccc2C1=O,92*,-287,65*,nt,43,Apaf-1 inh conf2=91*;Rh110 quench=-3;Fluor interf inh=>100
O=C(O)CC1S/C(=N/N=Cc2ccc(-c3ccccc3[N+](=O)[O-])o2)NC1=O (stereo not drawn),nt,nt,26*,nt,28,
CCCCNC(=O)N(O)C1N(N=Cc2cccnc2)C(=S)SC1(C)C (stereo not drawn),nt,nt,6,nt,nt,
COC(=O)CCC(=O)OC1(C)C(=O)C=C2C=C3CCCN3C=C2C1=O (stereo not drawn),16,-42,7,11,nt,
C=C(C)C1CC=C(C)C(=NNC(=O)C2CC2c2ccccc2)C1 (stereo not drawn),nt,nt,3,nt,nt,
Cc1nc(-c2ccc(F)cc2)c(CC(=O)N2CCN(S(=O)(=O)c3ccccc3Br)CC2)s1,40,8,6,5,nt,Apaf-1 inh conf2=40;Rh110 quench=-5
COc1cc(NCCCCCCN)c2ncccc2c1OC,nt,nt,69*,nt,70*,
O=C(O)CN1C(=O)/C(=C\c2cccc(OCc3ccc(Cl)cc3)c2)SC1=S,13,-27,28*,-16,82*,
Cc1[nH][nH]c(=O)c1C(c1ccc(-c2ccc(Cl)c(Cl)c2)o1)c1c(C)[nH][nH]c1=O,79*,-24,42*,13,27,Apaf-1 inh conf2=30;Rh110 quench=0
Cc1[nH][nH]c(=O)c1C(c1c(C)[nH][nH]c1=O)c1cn(Cc2cccc3ccccc23)c2ccccc12,95*,-33,83*,11,50,Apaf-1 inh conf2=51*;Rh110 quench=11;Fluor interf inh=>100
Cc1ccoc1C(=O)NCCCNC(=O)c1occc1C,0,-20,48*,-6,6,
O=C(O)CSc1cc(NS(=O)(=O)c2cccc([N+](=O)[O-])c2)c2ccccc2c1O,nt,nt,30*,nt,83*,
N#CC(=NNc1ccc([N+](=O)[O-])cc1)C(N)=S,nt,nt,29*,nt,19,
N#Cc1cn(-c2ccccc2)nc1C(=O)c1ccccc1,11,15,37*,25,15,
CC(=O)Nc1ccc(S(=O)(=O)/N=C2\C(=O)c3ccccc3C([O-])=C2n2cc[n+](-c3ccccn3)c2)cc1,84*,-103,57*,14,58*,Apaf-1 inh conf2=76*;Rh110 quench=3;Fluor interf inh=>100
C#CCOCCOCCOCCNc1nc(N2CCN(C(=O)CCCCCCCCCCNC(=O)[C@@H](CCSC)n3cc(CCO)nn3)CC2)nc(N2CCN(C(=O)CCCCCCCCCCNC(=O)[C@H](CCSC)n3cc(CCO)nn3)CC2)n1,28,28,4,-2,nt,
